The structures appear in SMILES notation. Some results are limits rather than exact numbers.

Tested on in one assay: not listed separately
The assay can be described thus: Inhibition of Trypanosoma brucei GSK3 using biotinylated GSP2 substrate by flashplate assay.
Conditions: not given
The essentials: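 Radiometric Flashplate assay: 2.5 nM TbGSK3 short, 1 μM biotinylated GSP2, 1 μM ATP plus [γ-33P]-ATP. 10-point titration 30 μM to 0.3 nM final, 1% DMSO. IC50 averaged over two or more experiments; standard GW8510 used for reproducibility (MSR).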
With `CO[C@H]1CC[C@H](NC(=O)c2n[nH]cc2NC(=O)c2ccc(OC(F)F)cc2)CC1`, 0.016 µM corresponded to half-maximal inhibition (IC50).
The molecule `COc1cccc(OC)c1C(=O)Nc1c[nH]nc1C(=O)NCCCOC(C)C` had an IC50 of 0.001 µM.
On the same count and under the same terms, next, `COc1cccc(OC)c1C(=O)Nc1c[nH]nc1C(=O)NC1CCC(C)CC1` (mixture of isomers): 0.001 µM; `CCCCCNC(=O)c1n[nH]cc1NC(=O)c1c(OC)cccc1OC`: 0.001 µM; `COc1cccc(OC)c1C(=O)Nc1c[nH]nc1C(=O)NC1CC2CCC1C2` (configuration not stated): 0.018 µM.
Turning to `CO[C@H]1CC[C@H](NC(=O)c2n[nH]cc2NC(=O)c2cc(Cl)cc(Cl)c2)CC1`, the IC50 was found to be 0.057 µM.
`COc1cccc(OC)c1C(=O)Nc1c[nH]nc1C(=O)NC1CC1` displayed an IC50 of 0.012 µM.
As for `CO[C@H]1CC[C@H](NC(=O)c2n[nH]cc2NC(=O)c2ccccc2F)CC1`, the half-inhibitory concentration (IC50) turned out to be 0.02 µM.
In the case of `CO[C@H]1CC[C@H](NC(=O)c2n[nH]cc2NC(=O)c2cnc3ccccn23)CC1`, half-maximal inhibition (IC50) required 0.094 µM.
As to `COc1cccc(OC)c1C(=O)Nc1c[nH]nc1C(=O)O`, the half-inhibitory concentration (IC50) is more than 50 µM.
The same measure, in the same setting: next, `CO[C@H]1CC[C@H](NC(=O)c2n[nH]cc2NC(=O)c2ccccc2Nc2ccccc2)CC1`: 0.011 µM; `CO[C@H]1CC[C@H](NC(=O)c2n[nH]cc2NC(=O)c2ccccc2C(F)(F)F)CC1`: 0.018 µM.

Another assay addresses Glycogen synthase kinase-3 (Homo sapiens, UniProt P49840+P49841). Description: Inhibition of human GSK3 using biotinylated GSP2 substrate by flashplate assay. The assay is classed as protein assay.
Conditions: not given
Take `CO[C@H]1CC[C@H](NC(=O)c2n[nH]cc2NC(=O)c2ccc(OC(F)F)cc2)CC1`: the IC50 was less than 0.005 µM.
`CCCCCNC(=O)c1n[nH]cc1NC(=O)c1c(OC)cccc1OC` showed an IC50 of 0.1 µM. In other words, the sub-micromolar range.
Same read-out and setting: with `CO[C@H]1CC[C@H](NC(=O)c2n[nH]cc2NC(=O)c2cc(Cl)cc(Cl)c2)CC1` the figure was less than 0.005 µM.
Turning to `COc1cccc(OC)c1C(=O)Nc1c[nH]nc1C(=O)NC1CC1`, the IC50 worked out at 0.22 µM.
Turning to `CO[C@H]1CC[C@H](NC(=O)c2n[nH]cc2NC(=O)c2ccccc2F)CC1`, the IC50 was less than 0.005 µM.
Take `CO[C@H]1CC[C@H](NC(=O)c2n[nH]cc2NC(=O)c2cnc3ccccn23)CC1`: the IC50 is less than 0.005 µM.
The same measure, in the same setting: with `COc1cccc(OC)c1C(=O)Nc1c[nH]nc1C(=O)O` the figure was more than 10 µM; with `CO[C@H]1CC[C@H](NC(=O)c2n[nH]cc2NC(=O)c2ccccc2Nc2ccccc2)CC1`, 0.02 µM; with `CO[C@H]1CC[C@H](NC(=O)c2n[nH]cc2NC(=O)c2ccccc2C(F)(F)F)CC1`, less than 0.013 µM.

Tested on in another assay: not listed separately
The assay can be described thus: Selectivity ratio, ratio of IC50 for human GSK3 to IC50 Trypanosoma brucei GSK3.
Conditions: not given
For the molecule `COc1cccc(OC)c1C(=O)Nc1c[nH]nc1C(=O)NC1CC1`, the Ratio IC50 came out at 18.
With `CO[C@H]1CC[C@H](NC(=O)c2n[nH]cc2NC(=O)c2ccccc2F)CC1`, the Ratio IC50 was found to be 0.25.
Take `CO[C@H]1CC[C@H](NC(=O)c2n[nH]cc2NC(=O)c2ccccc2Nc2ccccc2)CC1`: the Ratio IC50 worked out at 1.8.

The next assay addresses CDK2/Cyclin A2 (Homo sapiens, UniProt P24941). The assay can be described thus: Inhibition of human CDK2/cyclin A using Biotin-C6-PKTPKKAKKL substrate. It is filed as protein-complex assay.
Conditions: not given
As to `CO[C@H]1CC[C@H](NC(=O)c2n[nH]cc2NC(=O)c2ccc(OC(F)F)cc2)CC1`, the IC50 was determined as 0.27 µM.
Turning to `COc1cccc(OC)c1C(=O)Nc1c[nH]nc1C(=O)NCCCOC(C)C`, the IC50 is more than 10 µM.
`COc1cccc(OC)c1C(=O)Nc1c[nH]nc1C(=O)NC1CCC(C)CC1` (mixture of isomers) yielded an IC50 of more than 4.8 µM.
In turn, `CCCCCNC(=O)c1n[nH]cc1NC(=O)c1c(OC)cccc1OC` returned an IC50 of 4.8 µM.
For the molecule `COc1cccc(OC)c1C(=O)Nc1c[nH]nc1C(=O)NC1CC2CCC1C2` (configuration not stated), the IC50 is more than 10 µM.
`CO[C@H]1CC[C@H](NC(=O)c2n[nH]cc2NC(=O)c2cc(Cl)cc(Cl)c2)CC1` showed an IC50 of 0.63 µM. In other words, the sub-micromolar range.
Turning to `COc1cccc(OC)c1C(=O)Nc1c[nH]nc1C(=O)NC1CC1`, the IC50 was more than 10 µM.
Still for that read-out and setting: with `CO[C@H]1CC[C@H](NC(=O)c2n[nH]cc2NC(=O)c2ccccc2F)CC1` the figure was 0.014 µM; with `CO[C@H]1CC[C@H](NC(=O)c2n[nH]cc2NC(=O)c2cnc3ccccn23)CC1`, 0.15 µM; with `COc1cccc(OC)c1C(=O)Nc1c[nH]nc1C(=O)O`, more than 10 µM.
In turn, `CO[C@H]1CC[C@H](NC(=O)c2n[nH]cc2NC(=O)c2ccccc2C(F)(F)F)CC1` displayed an IC50 of 0.1 µM.

Tested on in a further assay: not listed separately
Description: Selectivity ratio, ratio of IC50 for human CDK2/cyclin A to IC50 for Trypanosoma brucei GSK3.
Conditions: not given
Turning to `CO[C@H]1CC[C@H](NC(=O)c2n[nH]cc2NC(=O)c2ccc(OC(F)F)cc2)CC1`, the Ratio IC50 came out at 17.
On to `COc1cccc(OC)c1C(=O)Nc1c[nH]nc1C(=O)NCCCOC(C)C`, for which the Ratio IC50 is more than 10000.
For `COc1cccc(OC)c1C(=O)Nc1c[nH]nc1C(=O)NC1CCC(C)CC1` (mixture of isomers), the Ratio IC50 was 4800.
`CCCCCNC(=O)c1n[nH]cc1NC(=O)c1c(OC)cccc1OC`: the Ratio IC50 came to 4800.
Turning to `COc1cccc(OC)c1C(=O)Nc1c[nH]nc1C(=O)NC1CC2CCC1C2` (configuration not stated), the Ratio IC50 is more than 560.
Same read-out and setting: next, `CO[C@H]1CC[C@H](NC(=O)c2n[nH]cc2NC(=O)c2cc(Cl)cc(Cl)c2)CC1`: 11; `CO[C@H]1CC[C@H](NC(=O)c2n[nH]cc2NC(=O)c2cnc3ccccn23)CC1`: 1.6.
On to `CO[C@H]1CC[C@H](NC(=O)c2n[nH]cc2NC(=O)c2ccccc2C(F)(F)F)CC1`, for which the Ratio IC50 was 5.6.

Another assay has as its system Trypanosoma brucei brucei. The assay can be described thus: Trypanocidal activity against bloodstream stage of Trypanosoma brucei brucei assessed as inhibition of proliferation after 72 hrs. The assay is classed as functional, organism-based.
Conditions: not given
The essentials: (§1)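 Resazurin viability assay: 2 × 10³ cells/well (MRC5 in MEM + 10% FBS; bloodstream-form T. b. brucei in appropriate medium), compounds 50 μM to 0.5 nM, 37 °C, 5% CO₂ for 69 h, then resazurin 50 μM final for further 4 h; fluorescence read. Concentration giving 50% growth inhibition over 72 h; average of two or more experiments.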
For `CO[C@H]1CC[C@H](NC(=O)c2n[nH]cc2NC(=O)c2ccc(OC(F)F)cc2)CC1`, the concentration for a half-maximal effect (EC50) is 1.1 µM.
Consider `COc1cccc(OC)c1C(=O)Nc1c[nH]nc1C(=O)NCCCOC(C)C`, for which the EC50 was determined as 6.6 µM.
Same read-out and setting: next, `COc1cccc(OC)c1C(=O)Nc1c[nH]nc1C(=O)NC1CCC(C)CC1` (mixture of isomers): 6.7 µM; `CCCCCNC(=O)c1n[nH]cc1NC(=O)c1c(OC)cccc1OC`: 7.3 µM; `COc1cccc(OC)c1C(=O)Nc1c[nH]nc1C(=O)NC1CC2CCC1C2` (configuration not stated): 16 µM.
For `CO[C@H]1CC[C@H](NC(=O)c2n[nH]cc2NC(=O)c2cc(Cl)cc(Cl)c2)CC1`, the concentration giving a half-maximal response (EC50) is 9.6 µM.
With `COc1cccc(OC)c1C(=O)Nc1c[nH]nc1C(=O)NC1CC1`, the 50% effective concentration (EC50) was 19 µM.
With `CO[C@H]1CC[C@H](NC(=O)c2n[nH]cc2NC(=O)c2ccccc2F)CC1`, the EC50 was 0.4 µM.
With `CO[C@H]1CC[C@H](NC(=O)c2n[nH]cc2NC(=O)c2cnc3ccccn23)CC1`, the half-maximal effective concentration (EC50) came to 2.6 µM.
On the same count and under the same terms, with `COc1cccc(OC)c1C(=O)Nc1c[nH]nc1C(=O)O` the figure was more than 50 µM; with `CO[C@H]1CC[C@H](NC(=O)c2n[nH]cc2NC(=O)c2ccccc2Nc2ccccc2)CC1`, 4.4 µM.
As to `CO[C@H]1CC[C@H](NC(=O)c2n[nH]cc2NC(=O)c2ccccc2C(F)(F)F)CC1`, the EC50 came to 2.3 µM.

A further assay deals with MRC5. The assay can be described thus: Cytotoxicity against human MRC5 cells assessed as growth inhibition after 72 hrs. It is filed as cell-based. The following applies: MRC5, 72 h. The essentials:
as §1
For `CO[C@H]1CC[C@H](NC(=O)c2n[nH]cc2NC(=O)c2ccc(OC(F)F)cc2)CC1`, the concentration for a half-maximal effect (EC50) was 2.5 µM.
Take `COc1cccc(OC)c1C(=O)Nc1c[nH]nc1C(=O)NCCCOC(C)C`: the EC50 is more than 50 µM.
Take `COc1cccc(OC)c1C(=O)Nc1c[nH]nc1C(=O)NC1CCC(C)CC1` (mixture of isomers): the half-maximal effective concentration (EC50) was 45 µM.
Still for that read-out and setting: next, `CCCCCNC(=O)c1n[nH]cc1NC(=O)c1c(OC)cccc1OC`: more than 50 µM; `COc1cccc(OC)c1C(=O)Nc1c[nH]nc1C(=O)NC1CC2CCC1C2` (configuration not stated): more than 50 µM; `CO[C@H]1CC[C@H](NC(=O)c2n[nH]cc2NC(=O)c2cc(Cl)cc(Cl)c2)CC1`: 13 µM.
On to `COc1cccc(OC)c1C(=O)Nc1c[nH]nc1C(=O)NC1CC1`, for which the concentration giving a half-maximal response (EC50) was more than 50 µM.
As for `CO[C@H]1CC[C@H](NC(=O)c2n[nH]cc2NC(=O)c2ccccc2F)CC1`, the EC50 worked out at 1 µM.
The same measure, in the same setting: next, `CO[C@H]1CC[C@H](NC(=O)c2n[nH]cc2NC(=O)c2cnc3ccccn23)CC1`: 5.9 µM; `COc1cccc(OC)c1C(=O)Nc1c[nH]nc1C(=O)O`: more than 50 µM.
As to `CO[C@H]1CC[C@H](NC(=O)c2n[nH]cc2NC(=O)c2ccccc2Nc2ccccc2)CC1`, the concentration for a half-maximal effect (EC50) stood at 35 µM.
With `CO[C@H]1CC[C@H](NC(=O)c2n[nH]cc2NC(=O)c2ccccc2C(F)(F)F)CC1`, the EC50 stood at 3.3 µM.

One may read the IC50 as the concentration that gives 50% inhibition. Read a high IC50 as a need for much substance. Usually EC50 stands for the concentration at which the effect is half-maximal.

(Values after ChEMBL document CHEMBL3352013, “The design and synthesis of potent and selective inhibitors of Trypanosoma brucei glycogen synthase kinase 3 for the treatment of human african trypanosomiasis” (J Med Chem, 2014).)
